B2AR ag – human beta-2 adrenergic receptor agonism by FAP; Am2.2-beta2AR cells, FAP receptor internalization, flow cytometry; response, % (no concentration beside the values); P07550; 0.43% of 340,000 active;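 active means response above a set limit, near 3 SD of response in nonfluorescent compounds, cut at about 42% in these data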
NadD block – NadD (S. aureus) enzyme inhibition. 0.78% of 360,000 active. AID 602399. inhibition, % at 20 µM. purified NadD enzyme, colorimetric absorbance read-out; in the data active means inhibition above about 26%
ABHD5 PLIN5 PPI – inhibitors of human ABHD5-perilipin-5 interaction; inhibition, % at 4 µM; 0.78% of 360,000 active; Q00G26+Q8WTS1; Split G. princeps luciferase complementation, luminescence, 4 h; AID 602281;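 active means inhibition above the mean inhibition across every tested compound plus 3 SD, cut at about 22% in these data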;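 further: 0% = DMSO only wells and the 100% control is not disclosed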
GRK2 inh – blocks RNA aptamer binding to human GRK2; P25098; AID 488847; 0.59% of 330,000 active; bead flow cytometry, FAM-aptamer displacement from GRK2; inhibition of aptamer binding, % at 10 µM;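 active means inhibition of aptamer binding above 40%, roughly 3 SD of noise, on plates passing a quality check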;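 further: median bead fluorescence of bound FAM aptamer so fluorescent compounds give negative values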
SENP1 inh – inhibitors of human SENP1 SUMO protease catalytic domain; Q9P0U3; recombinant SENP1 catalytic domain, CyPet-SUMO1-YPet FRET cleavage; inhibition, % at 10 µM; 0.21% of 360,000 active;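 active means inhibition at least 30% at 10 µM, raw YFP signal under a set limit, fluorescence ratio 0.5 to 1.5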;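 further: 0% = enzyme with DMSO and 100% = no enzyme wells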
Target sequence (Q9P0U3 419-644 limits assumed): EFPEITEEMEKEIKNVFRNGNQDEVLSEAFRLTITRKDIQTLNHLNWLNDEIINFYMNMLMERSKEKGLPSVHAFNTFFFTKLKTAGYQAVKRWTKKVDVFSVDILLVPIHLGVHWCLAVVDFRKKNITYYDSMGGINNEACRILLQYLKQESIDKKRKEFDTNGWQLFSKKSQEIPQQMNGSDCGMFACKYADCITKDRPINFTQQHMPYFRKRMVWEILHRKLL
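Test system: human SENP1 catalytic domain; medium: Tris pH 8 buffer plus EDTA, NaCl, BME, BSA, NP40, catalase; incubation: 50 min reaction at room temperature; technique: FRET, CFP and YFP emission; controls: no-enzyme low control and enzyme-plus-DMSO high control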
Numbers without * were called inactive; / = not tested or not shown; ! = a repeat was not active. The list is not random: actives were taken first. Their share in the collection is about 2.5%.

SMILES	B2AR ag	NadD block	ABHD5 PLIN5 PPI	GRK2 inh	SENP1 inh
CCOC(=O)CC1CCCCN1C(=O)c1cc(COc2cccc3cnccc23)on1 (centres undefined)	-3	2	6	0	1
Cc1ccc(-n2cc(-c3ccccc3)c3c(N4CCOCC4)ncnc32)cc1	12	2	2	/	-1
CC(C)N(C(=O)Cn1cc(S(=O)(=O)CC(=O)Nc2ccccc2)c2ccccc21)C(C)C	5	1	-5	0	0
O=c1cc(-c2ccc(O)c(O)c2)oc2cc(O[C@@H]3O[C@H](CO)[C@@H](O)[C@H](O)[C@H]3O)cc(O)c12	-2	-5	1	17	34*
CC(=O)NC1C(=O)N(CCN2CCOCC2)c2ccc(C)cc21 (centres undefined)	3	17	4	20	-1
COc1cc(Br)cc(/C=N/NC(=O)Cc2ccc(C(F)(F)F)cc2[N+](=O)[O-])c1O	4	39*	2	0	3
CC(=O)C1CCC2C3CCC4=CC(=O)CCC4(C)C3(Br)C(=O)CC12C (centres undefined)	56*	0	2	/	0
S=c1[nH]c2ccc3ccccc3c2[nH]1	0	3	1	0	2
CCCSc1nc(-c2ccccc2)cc(C(F)(F)F)c1C#N	2	16	9	0	1
Cc1ccc(S(=O)(=O)N2CCN(C(=O)c3ccc4ccccc4n3)CC2)c(C)c1	6	4	3	0	-8
N=C1/C(=C\c2ccc(-c3cccc(Cl)c3)o2)C(=O)N=C2SC=C(c3ccccc3)N12	57*	75*	-10	0	-25
O=C(O)c1ccccc1N/N=C/c1c(Sc2nnnn2-c2ccccc2)nc2ccccn2c1=O	-286	3	2	0	71*
CC(C)N(C)S(=O)(=O)c1ccc(NC(=O)C2=COCCO2)cc1	0	-6	0	5	1
CC/C(=N\NC(=O)c1nnn(-c2nonc2N)c1CN(C)c1ccccc1)c1ccccc1	-1	9	1	2	3
O=C1NC(=Nc2ccc3ccccc3c2)S/C1=C/c1ccco1	-9	34*	5	11	-2
N=c1c(S(=O)(=O)c2ccccc2)cc2c(=O)n3ccccc3nc2n1C1CCCC1	-1	23	11	0	-29
CS(=O)(=O)c1ccc2nc(NC(=O)c3ccccc3)sc2c1	3	-3	-5	1	2
COc1ccc2c(c1)c(CC(=O)NCc1cc([N+](=O)[O-])ccc1O)c(C)n2C(=O)c1ccc(Cl)cc1	5	33*	-1	0	1
Cc1ccc(NC(=O)c2ccc(S(=O)(=O)N3CCCCC3)cc2)nc1	-4	4	-3	1	1
CC(C)c1ccc2[nH]c(O)c(N=NC(=O)c3cccc(S(=O)(=O)Nc4ccc(Cl)cc4)c3)c2c1	-5	37*	1	0	3
COc1ccc(-n2c(C)cc(-c3csc(NC(=O)c4ccc(S(=O)(=O)N(C)C)cc4)n3)c2C)cc1	11	34*	0	0	12
CC(=O)/C=C/c1ccccc1O	0	0	0	0	-1
COc1ccccc1C(=O)N=Nc1c(O)[nH]c2ccc([N+](=O)[O-])cc12	5	32*	-2	/	-4
CC(C)CNC(=O)CSc1nc(-c2cccs2)cc(C(F)(F)F)n1	-6	-9	2	0	1
O=C(Nc1nc(-c2ccco2)c(-c2ccco2)s1)C1CC(=O)N(c2ccc3c(c2)OCCO3)C1 (centres undefined)	3	72*	33*	5	4
COc1ccc(S(=O)(=O)n2nc(-c3cc(OC)c(OC)c(OC)c3)cc2N)cc1OC	-7	4	-1	1	2
Cn1cnnc1SCc1ccc(C(=O)N=Nc2c(O)n(C)c3ccccc23)cc1	100*	3	7	1	-1
CCCS(=O)(=O)NC(=O)C1(C)CCN(C(=O)c2ccc(OC(F)F)cc2)C1 (centres undefined)	/	-3	12	/	1
